The record followed here is ChEMBL document CHEMBL1154106, “Inhibitory effects of 5-benzylidene barbiturate derivatives on mushroom tyrosinase and their antibacterial activities” (Eur J Med Chem, 2009).

Values after ≈ are worked out from the molar mass of the structure shown. Active and inactive are the calls of the source. The calls are words filed in the database; no cut-off is given here.

Assay [1] concerns Bacillus cereus. The assay can be described thus: Antibacterial activity against Bacillus cereus at 1 mg/ml after 24 hrs by agar dilution method. The assay is classed as functional, organism-based. (In general: In agar dilution the substance is mixed into plates at graded concentrations.)
The subject of assay [2] is Escherichia coli. As to the kind of experiment: Antibacterial activity against Escherichia coli at 1 mg/ml after 24 hrs by agar dilution method. Format: functional, organism-based.
In assay [3] the test system is Pseudomonas aeruginosa. As to the kind of experiment: Antibacterial activity against Pseudomonas aeruginosa at 1 mg/ml after 24 hrs by agar dilution method. Format: functional, organism-based. In short, it runs like this:
(§1)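 Agar well diffusion: overnight (16–18 h, 37 °C) cultures set to 0.5 McFarland and mixed into Mueller–Hinton agar. Compound stock 1 mg/mL in DMSO loaded into 6 mm wells, with DMSO as control and levofloxacin as reference. Plates incubated 37 °C for 24 h. Read-out is the diameter of the growth-inhibition zone around each well.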

Assay [4] has as its target T1, Tyrosinase (Agaricus bisporus, UniProt O42713).
T1 sequence (O42713 whole entry): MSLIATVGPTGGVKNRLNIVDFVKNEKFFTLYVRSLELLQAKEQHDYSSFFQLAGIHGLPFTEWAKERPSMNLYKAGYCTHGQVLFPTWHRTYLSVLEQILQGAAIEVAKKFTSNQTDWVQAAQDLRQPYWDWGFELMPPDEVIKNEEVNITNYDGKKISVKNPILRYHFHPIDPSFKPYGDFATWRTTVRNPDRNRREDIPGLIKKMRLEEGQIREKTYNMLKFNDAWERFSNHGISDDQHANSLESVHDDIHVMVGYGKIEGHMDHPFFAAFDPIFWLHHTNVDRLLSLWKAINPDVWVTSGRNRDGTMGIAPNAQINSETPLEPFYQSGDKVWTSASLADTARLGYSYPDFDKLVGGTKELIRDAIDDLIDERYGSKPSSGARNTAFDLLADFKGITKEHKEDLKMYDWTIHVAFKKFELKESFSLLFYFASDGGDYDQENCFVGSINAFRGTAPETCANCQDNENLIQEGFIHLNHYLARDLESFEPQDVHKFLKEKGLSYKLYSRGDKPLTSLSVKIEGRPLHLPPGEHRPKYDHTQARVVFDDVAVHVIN
The assay can be described thus: Inhibition of mushroom tyrosinase. The essentials:
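Mushroom tyrosinase diphenolase assay: 1 mL reaction with 0.5 mM L-DOPA in 50 mM sodium phosphate buffer, pH 6.8, enzyme final 0.5 mg/mL, 25 °C. Compounds dissolved in DMSO (2.0% final); DMSO-only controls run. Dopachrome formation followed at 475 nm for 1 min. IC50 interpolated from dose–response curves; means of three experiments.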

Assay [5] concerns the target T2, Tyrosinase (Agaricus bisporus) (UniProt O42713).
T2 sequence (whole entry): T1 sequence (O42713 whole entry)
As to the kind of experiment: Inhibition of mushroom tyrosinase at 200 uM. The essentials:
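Single-concentration check in the mushroom tyrosinase diphenolase assay. Conditions: 0.5 mM L-DOPA, 50 mM phosphate buffer pH 6.8, enzyme 0.5 mg/mL, 25 °C, 2.0% DMSO final with DMSO controls. Activity read as dopachrome absorbance at 475 nm over 1 min.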

Assay [6] has as its system Staphylococcus aureus. As to the kind of experiment: Antibacterial activity against Staphylococcus aureus after 24 hrs by agar dilution method. The assay is classed as functional. In short, it runs like this: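 MIC by agar dilution on Mueller–Hinton agar containing twofold serial dilutions from a 1 mg/mL DMSO stock. Final levels 50, 25, 12.5, 6.25, 3.1, 1.5, 0.8, 0.4 and 0.2. Inoculum was 16–18 h cultures at 0.5 McFarland; plates incubated 37 °C for 24 h. MIC is the lowest concentration preventing visible growth; levofloxacin was the reference.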

The test system of assay [7] is Staphylococcus epidermidis. As to the kind of experiment: Antibacterial activity against Staphylococcus epidermidis at 1 mg/ml after 24 hrs by agar dilution method. The assay is classed as functional, organism-based. In short, it runs like this: as §1
The subject of assay [8] is Staphylococcus. As to the kind of experiment: Antibacterial activity against Staphylococcus albus at 1 mg/ml after 24 hrs by agar dilution method. Format: functional, organism-based.

Regarding `COCCOCCOc1ccc(CC2C(=O)NC(=S)NC2=O)cc1`, the outcome in assay [1], in assay [2], in assay [3], in assay [7] and in assay [8] was inactive. Also, the IC50 – broadly, the concentration at which inhibition is half-maximal – in assay [4] came to 132 µM. Also, in assay [5], the inhibition (in general, the percentage by which the read-out fell short of the control) worked out at 97.5%. The MIC – broadly, the least concentration at which growth counts as inhibited – in assay [6] is above 12.5 µg/mL.
As to `COCCCCOc1ccc(CC2C(=O)NC(=O)NC2=O)cc1`, the result in assay [1], in assay [2], in assay [3], in assay [7] and in assay [8] was inactive. This compound returned an IC50 in assay [4] above 200 µM. The inhibition in assay [5] is 1.15%. For the same compound, the MIC in assay [6] is above 12.5 µg/mL.
For `O=C1NC(=S)NC(=O)C1=Cc1ccc(OCCO)cc1`, the outcome in assay [1], in assay [2], in assay [3], in assay [7] and in assay [8] was inactive. Also, in assay [4], the IC50 was above 200 µM. The compound also registered an inhibition in assay [5] of 16.5%. The compound further returned a minimal inhibitory concentration (MIC) in assay [6] above 25 µg/mL.
With `CCCCOCCOc1ccc(C=C2C(=O)NC(=S)NC2=O)cc1`, the outcome in assay [1], in assay [2], in assay [3], in assay [7] and in assay [8] was inactive. Moreover, the half-maximal inhibitory concentration (IC50) in assay [4] came out at 107 µM. In assay [5], this compound gave an inhibition of 85.9%. Moreover, the MIC in assay [6] is 3.1 µg/mL (≈ 8.9 µM).
For the compound `COCCCCOc1ccc(C=C2C(=O)NC(=O)NC2=O)cc1`, the result in assay [1], in assay [2], in assay [3], in assay [7] and in assay [8] was inactive. The same compound gave an IC50 in assay [4] above 200 µM. In addition, in assay [5], the inhibition came out at 12.2%. In assay [6], this compound registered a minimal inhibitory concentration (MIC) above 25 µg/mL.
The compound `COc1ccc(/C=C/C(=O)O)cc1` had an inhibition in assay [5] of 46.6%.
Take `O=C1NC(=O)C(=Cc2ccc(OCCO)cc2)C(=O)N1`: the result in assay [1], in assay [2], in assay [3], in assay [7] and in assay [8] was inactive. In addition, in assay [4], the IC50 is above 200 µM. This compound also had an inhibition in assay [5] of 22.4%. In assay [6], the MIC is above 25 µg/mL.
`O=Cc1ccc(O)cc1` [4-HYDROXYBENZALDEHYDE] showed an IC50 in assay [4] of 1220 µM. Further, the inhibition in assay [5] is 16.4%.
In assay [6], `C[C@H]1COc2c(N3CCN(C)CC3)c(F)cc3c(=O)c(C(=O)O)cn1c23.C[C@H]1COc2c(N3CCN(C)CC3)c(F)cc3c(=O)c(C(=O)O)cn1c23.O` [LEVOFLOXACIN] yielded a minimal inhibitory concentration (MIC) of 0.4 µg/mL.
On to `CCCCOCCOc1ccc(CC2C(=O)NC(=O)NC2=O)cc1`, for which the outcome in assay [1], in assay [2], in assay [3], in assay [7] and in assay [8] was inactive. The compound also had a half-maximal inhibitory concentration (IC50) in assay [4] above 200 µM. In assay [5], the inhibition entry is “inactive”. For the same compound, in assay [6], the MIC is above 12.5 µg/mL.
With `O=C1NC(=O)C(Cc2ccc(OCCO)cc2)C(=O)N1`, the outcome in assay [1], in assay [2], in assay [3], in assay [7] and in assay [8] was inactive. Moreover, in assay [4], the IC50 was above 200 µM. Further, in assay [5], the inhibition worked out at 5.27%. The minimum inhibitory concentration (MIC) in assay [6] is above 12.5 µg/mL.
`O=C1CC(=O)NC(=S)N1` [THIOBARBITURIC] displayed an IC50 in assay [4] above 200 µM. This compound also gave an inhibition in assay [5] of 8.21%.
Take `O=C1NC(=S)NC(=O)C1Cc1ccc(O)cc1`: the result in assay [1], in assay [2], in assay [3], in assay [7] and in assay [8] was inactive. This compound also displayed an IC50 in assay [4] of 70 µM. The same compound registered an inhibition in assay [5] of 100%. In assay [6], the minimum inhibitory concentration (MIC) is above 25 µg/mL.
For the compound `COCCCCOc1ccc(CC2C(=O)NC(=S)NC2=O)cc1`, the result in assay [1], in assay [2], in assay [3], in assay [7] and in assay [8] was inactive. In addition, the 50% inhibitory concentration (IC50) in assay [4] is above 200 µM. In assay [5], this compound yielded an inhibition of 9.85%. This compound returned an MIC in assay [6] above 12.5 µg/mL.
In the case of `O=C1NC(=S)NC(=O)C1Cc1ccc(OCCO)cc1`, the outcome in assay [1], in assay [2], in assay [3], in assay [7] and in assay [8] was inactive. Moreover, in assay [4], the half-maximal inhibitory concentration (IC50) came out at 156 µM. Also, the inhibition in assay [5] amounted to 95.9%. Further, the minimal inhibitory concentration (MIC) in assay [6] was above 25 µg/mL.
Consider `COCCOc1ccc(CC2C(=O)NC(=O)NC2=O)cc1`, for which the outcome in assay [1], in assay [2], in assay [3], in assay [7] and in assay [8] was inactive. The IC50 in assay [4] is above 200 µM. This compound returned an inhibition in assay [5] of 23.1%. The MIC in assay [6] was above 12.5 µg/mL.
Take `O=C1NC(=O)C(=Cc2ccc(O)cc2)C(=O)N1`: the result in assay [1], in assay [2], in assay [3], in assay [7] and in assay [8] was inactive. The half-maximal inhibitory concentration (IC50) in assay [4] stood at 14 µM. The compound also registered an inhibition in assay [5] of 100%. The same compound came in with an MIC in assay [6] above 25 µg/mL.
`O=C1NC(=S)NC(=O)C1=Cc1ccc(O)cc1`: the result in assay [1], in assay [2], in assay [3], in assay [7] and in assay [8] was inactive. In assay [4], this compound had an IC50 of 14.5 µM. In assay [5], this compound registered an inhibition of 100%. The compound also came in with a minimum inhibitory concentration (MIC) in assay [6] of 3.1 µg/mL (≈ 12.5 µM).
Turning to `COCCOCCOc1ccc(C=C2C(=O)NC(=S)NC2=O)cc1`, the result in assay [1], in assay [2], in assay [3], in assay [7] and in assay [8] was inactive. Also, the concentration for half-maximal inhibition (IC50) in assay [4] turned out to be 34.2 µM. Further, the inhibition in assay [5] turned out to be 100%. In addition, the minimal inhibitory concentration (MIC) in assay [6] is above 12.5 µg/mL.
On to `COCCCCOc1ccc(C=C2C(=O)NC(=S)NC2=O)cc1`, for which the result in assay [1], in assay [2], in assay [3], in assay [7] and in assay [8] was inactive. Moreover, in assay [4], the IC50 is 77.8 µM. Moreover, the inhibition in assay [5] is 100%. For the same compound, the MIC in assay [6] was above 25 µg/mL.
Turning to `CCCCOCCOc1ccc(CC2C(=O)NC(=S)NC2=O)cc1`, the outcome in assay [1], in assay [2], in assay [3], in assay [7] and in assay [8] was inactive. In assay [4], inhibition was half-maximal at 179 µM (IC50). Moreover, the inhibition in assay [5] was 78.7%. For the same compound, the MIC in assay [6] amounted to 6.25 µg/mL (≈ 17.8 µM).
Regarding `COCCOCCOc1ccc(CC2C(=O)NC(=O)NC2=O)cc1`, the outcome in assay [1], in assay [2], in assay [3], in assay [7] and in assay [8] was inactive. The IC50 in assay [4] is above 200 µM. This compound returned an inhibition in assay [5] of 14.3%. The MIC in assay [6] is above 12.5 µg/mL.
Compound `O=C1CC(=O)NC(=O)N1` [BARBITURIC ACID] gave a half-maximal inhibitory concentration (IC50) in assay [4] above 200 µM. The compound also showed an inhibition in assay [5] of 5.95%.
